How the values were obtained:
[1] = melting temperature; fluorescence melt of hairpins on a sequencing array, two-state fit, raised by 9.35 °C to match UV melts; details: sodium 0.088 M
Procedure, shortened: (§1)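 Melting temperature and folding enthalpy were obtained by bootstrapped two-state fitting. Fits used Cy3 fluorescence of library hairpins with annealed Cy3 and quencher oligos on a sequenced MiSeq flow cell, imaged in 50 mM Na-HEPES pH 8.0, 25 mM NaCl in 2.5 °C steps up to 60 °C and normalised to pre-quench Cy3 and control constructs. Four replicates were combined by inverse-variance weighting, and fitted temperatures were raised by 9.35 °C to match UV melts.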

[2] = folding enthalpy; higher = less favourable; fluorescence melt of hairpins on a sequencing array, two-state fit; details: sodium 0.088 M
Procedure, shortened: as §1

Sequence	Tm [1] [°C]	folding enthalpy [2] [kcal/mol]
GCCATCGGAAACAATGGC (((((.(....).)))))	44.7	-29.6
GCCATCGGAAACGATAGC ((.((((....)))).))	45	-21.6
GCCATCGGAAACGGTGGC ((((.((....)).))))	59.3	-46.7
GCCATGCGAAAGCAATGC ((..(((....)))..))	41.3	-12.6
GCCATGCGAAAGCACCGC ((..(((....)))..))	24.1	-8.84
GCCATGCGAAAGCACTGC ((..(((....)))..))	31.8	-10.4
GCCATGCGAAAGCAGCGC ((..(((....)))..))	47	-17.2
GCCATGCGAAAGCAGTGC ((..(((....)))..))	39.7	-15.2
GCCATGCGAAAGCATCGC ((.((((....)))).))	49.5	-18.1
GCCATGCGAAAGCTTAGC ((.(.((....)).).))	28	-13.1
GCCATGGAAACATGGC ((((((....))))))	67.7	-34
GCCATGGGAAACTGTGGC ((((..(....)..))))	47.1	-28.2
GCCATTGAAAAATGGC ((((((....))))))	58.4	-39.8
GCCATTGGAAACAACGGC (((.(((....))).)))	43	-33.1
GCCATTGGAAACAATGGC (((((((....)))))))	67.5	-43.9
GCCCAACGAAAGTTCGGC (((.(((....))).)))	45.5	-29.9
GCCCAAGAAATTGGGC ((((((....))))))	63.1	-33.3
GCCCAAGGAAACTTAGGC (((.(((....))).)))	35.4	-21.9
GCCCACCGAAAGGTAGGC (((.(((....))).)))	55.5	-38
GCCCACCGAAAGGTGGC (((.(((....))))))	62.3	-9.61
GCCCACGAAAGTGACGGC ((((((....)))..)))	49.6	-19.9
GCCCACGAAAGTGTCGGC ((((((....)))..)))	48.4	-19.6
GCCCACGGAAACGTGGAC (.(((((....))))).)	50.6	-14.1

Sequence	Tm [1] [°C]	folding enthalpy [2] [kcal/mol]
GCCCAGCGAAAGCCGTGC ((.(.((....)).).))	27.1	-7.02
GCCCAGCGAAAGCGCGGC (((..((....))..)))	61.9	-22.1
GCCCAGCGAAAGCGTGGC (((..((....))..)))	62.4	-23
GCCCAGCGAAAGCTCAGC ((..(((....)))..))	32.6	-8.74
GCCCAGCGAAAGCTCGGC (((.(((....))).)))	51.3	-40.4
GCCCAGCGAAAGCTCTGC ((..(((....)))..))	26.9	-6.7
GCCCAGCGAAAGCTTTGC ((..(((....)))..))	37.6	-7.49
GCCCATCGAAAGATGGC (((.(((....))))))	56.1	-14
GCCCATGGAAACGTGGGC (((((.(....).)))))	59	-38.2
GCCCCACGAAAGTGCGGC (((.(((....))).)))	54.3	-29.6
GCCCCAGCGAAAGCTGGC (((..(((....))))))	37.9	-5.59
GCCCCAGGAAACTAGGGC ((((.((....)).))))	46.4	-29.1
GCCCCCCCGAAAGGGGGC (((..(((....))))))	65.2	-11.2
GCCCCCCGAAAGGGAGGC (((.(((....))).)))	67	-29.8
GCCCCCGAAAGGGAAGGC ((((((....)))..)))	55.7	-27
GCCCCCGAAAGGGCCGGC ((((((....)))..)))	54.3	-16.4
GCCCCCGAAAGGGCGGC ((((((....))).)))	68.5	-23.2
GCCCCCGGAAACAGGGGC (((((.(....).)))))	56.7	-35
GCCCCCGGAAACGGGAGC ((.((((....)))).))	54.2	-25
GCCCCGACGAAAGTCGGC (((..(((....))))))	41.1	-4.92
GCCCCGCGAAAGCCGCGC ((.(.((....)).).))	31.5	-13.7
GCCCCGCGAAAGCGCTGC ((..(((....)))..))	31.6	-9.38
GCCCCGCGAAAGCTGAGC ((.(.((....)).).))	35	-10.7

Sequence	Tm [1] [°C]	folding enthalpy [2] [kcal/mol]
GCCCCGCGAAAGCTTGGC (((..((....))..)))	43.1	-19.9
GCCCCTACGAAAGTAGGC (((..(((....))))))	36.7	-6.61
GCCCCTCCGAAAGGAGGC (((..(((....))))))	39.8	-5.85
GCCCGACGAAAGTCCGGC (((.(((....))).)))	51.8	-30.7
GCCCGCCGAAAGGCGGC (((.(((....))))))	66.6	-7.03
GCCCGCGAAAGCGAAGGC ((((((....)))..)))	63.3	-24.8
GCCCGCGAAAGCGGAGGC ((((((....)))..)))	60	-13.7
GCCCGGCGAAAGCCACGC ((..(((....)))..))	35.9	-8.86
GCCCGGCGAAAGCCTTGC ((..(((....)))..))	35.7	-8.46
GCCCGGCGAAAGCGGAGC ((.(.((....)).).))	54.8	-14.8
GCCCGGGCGAAAGCCGGC (((..(((....))))))	59.5	-12.5
GCCCGTGCGAAAGCAGGC (((..(((....))))))	52	-12.4
GCCCGTGGAAACATGGGC ((((.((....)).))))	61.2	-46
GCCCTACGAAAGTAGGC (((.(((....))))))	56.8	-13
GCCCTACGAAAGTATGGC (((.(((....))).)))	49	-34.3
GCCCTCACGAAAGTGGGC (((..(((....))))))	53.5	-19.4
GCCCTCCGAAAGGAAGGC (((.(((....))).)))	53	-30.8
GCCCTCCGAAAGGACGGC (((.(((....))).)))	50.4	-40.7
GCCCTCGAAAGAGCTGGC ((((((....)))..)))	42.3	-24.7
GCCCTCGAAAGAGGAGGC ((((((....)))..)))	51.9	-17
GCCCTCGAAAGAGTCGGC ((((((....)))..)))	40.9	-24.1
GCCCTCGGAAACGAAGGC (((.(((....))).)))	46.6	-34.1
GCCCTCTCGAAAGAGGGC (((..(((....))))))	68.1	-40.5

Sequence	Tm [1] [°C]	folding enthalpy [2] [kcal/mol]
GCCCTGCGAAAGCAAGGC (((.(((....))).)))	55.7	-33.9
GCCCTGCGAAAGCACCGC ((..(((....)))..))	32.4	-7.84
GCCCTGCGAAAGCCCGGC (((..((....))..)))	39.1	-23
GCCCTGCGAAAGCGCGGC (((..((....))..)))	54.5	-21.5
GCCCTGGGAAACCAAGGC (((.(((....))).)))	44.8	-30.1
GCCCTTCCGAAAGGAGGC (((..(((....))))))	41.1	-17.7
GCCCTTCGAAAGAACGGC (((.(((....))).)))	42.2	-29.7
GCCCTTGGAAACAAGAGC ((.((((....)))).))	37.6	-21.4
GCCCTTGGAAACAGGGGC ((((.((....)).))))	54.4	-41.4
GCCGAACGAAAGTTAGGC (((.(((....))).)))	60.9	-36.2
GCCGAAGGAAACTTCGAC (.(((((....))))).)	41	-19.8
GCCGACCGAAAGGTAGGC (((.(((....))).)))	69.3	-37.5
GCCGACGAAAGTCCTGGC ((((((....)))..)))	45.1	-20.2
GCCGACGAAAGTCTTGGC ((((((....)))..)))	48.1	-23.2
GCCGACGCGAAAGCGGGC (((..(((....))))))	65.9	-18.1
GCCGAGACGAAAGTCGGC (((..(((....))))))	61.8	-28.4
GCCGAGCGAAAGCCCAGC ((.(.((....)).).))	35.8	-12.4
GCCGAGCGAAAGCCGGGC (((..((....))..)))	67.2	-13.3
GCCGAGCGAAAGCGCTGC ((.(.((....)).).))	45.6	-12.4
GCCGAGCGAAAGCTAAGC ((..(((....)))..))	40	-16.3
GCCGAGCGAAAGCTACGC ((..(((....)))..))	45.8	-12.1
GCCGAGCGAAAGCTCAGC ((.((((....)))).))	58	-18.1

— the array DNA melting data of Ke et al. (doi:10.1101/2024.01.08.574731)
